Experimental data reported in ChEMBL document CHEMBL6103596, “Design, Synthesis, and Biological Evaluation of BODIPY-Caged Resiquimod as a Dual-Acting Phototherapeutic” (J Med Chem, 2025).
Activity calls are given as the source filed them. The rule behind the calls is not given here.

Columns and labels:
AD293 [1] = assay: Cytotoxicity against human AD293 cells assessed as cell viability at 0.1 to 10 uM incubated for 24 hrs by MTT assay; assay type: toxicity, cell-based; conditions: ad293, 24 h, dose 0.1-10 µM
How it was run: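 AD293 cells seeded at 4 × 10^4 cells/well in DMEM with 10% FBS. Next day, compound (100 nM, 1 μM, 10 μM) or vehicle added in serum-free DMEM for 24 h, no irradiation. MTT (5 mg/mL reagent) added for 3 h at 37 °C, formazan dissolved in DMSO, absorbance read at 590 nm. Triplicate wells, four independent experiments.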

[2] = Photophysical property of the compound assessed as fluorescence quantum yield; assay type: physicochemical
[3] = Photosensitizing ability of the compound assessed as singlet oxygen quantum yield under 600nm monochromatic light irradiation by DPBF based assay relative to control; assay type: functional
How it was run: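 Singlet oxygen generation followed by the decrease in DPBF absorbance under irradiation. DPBF (20–25 μm) used at 5–10-fold excess over compound (2.5–5 μm).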

[4] = Photorelease activity of the compound in CH3CN assessed as retention time under 532nm laser light by HPLC analysis; assay type: physicochemical
RAW264.7 [5] = assay: Effect on iNOS mRNA expression in mouse RAW264.7 cells at 100 nM preincubated with NAC followed by compound addition and measured after 30 mins under 650nm LED light irradiation by real-time PCR analysis; assay type: functional, cell-based
How it was run: (§1)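 RAW264.7 cells seeded at 0.3 million per 35 mm dish. Next day, pretreated with 10 mM N-acetyl-cysteine for 30 min, then given 100 nM compound and 650 nm LED light for 30 min. Total RNA taken 24 h later and reverse transcribed with random primers. SYBR real-time PCR run for 40 cycles (95/60/72 °C). Quantities calculated by the Ct method. Results given as fold change, means ± SD.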

RAW264.7 [6] = assay: Effect on TNF-alpha mRNA expression in mouse RAW264.7 cells at 100 nM preincubated with NAC followed by compound addition and measured after 30 mins under 650nm LED light irradiation by real-time PCR analysis; assay type: functional, cell-based; how it was run: as §1
[7] = Induction of hydroxyl radical assessed as DMPO-OH radical adduct formation under dark condition measured after 10 mins by ESR spectra analysis; assay type: functional
How it was run: (§2)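 ESR spectra recorded with DMPO as spin trap to detect superoxide and/or hydroxyl radical adducts, before and after 10 min irradiation of compound.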

[8] = Induction of hydroxyl radical assessed as DMPO-OH radical adduct formation under light irradiation measured after 10 mins by ESR spectra analysis; assay type: functional; how it was run: as §2
AD293 [9] = assay: Effect on morphological changes in human AD293 cells stable expressing TLR7 at 10 uM pretreated with N-Acetylcysteine for 30 mins followed by compound addition and measured after 30 mins under LED light irradiation at 650 nm by microscopic analysis; assay type: functional, cell-based
How it was run: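 TLR7-stable AD293 cells seeded at 20,000/well. After 24 h, medium switched to Opti-MEM. 1 h later, 10 mM N-acetyl-cysteine added. 30 min after that, cells given 10 μM compound and exposed to 650 nm LED for 30 min, or shielded from light as control. Cells observed by microscope 24 h after drug treatment.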

AD293 [10] = assay: Effect on morphological changes in human AD293 cells at 10 uM; assay type: functional, cell-based
How it was run: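 AD293 cells treated with 10 μM compound, followed by LED irradiation or kept unirradiated, then morphology examined by microscopy.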

[11] = Induction of superoxide anion radical assessed as DMPO-O2 radical adduct formation under dark condition measured after 10 mins by ESR spectra analysis; assay type: functional; how it was run: as §2
[12] = Drug uptake in human AD293 cells assessed as increase in red fluorescence at 10 uM measured after 40 mins by fluorescence imaging based analysis; assay type: ADME, cell-based; conditions: ad293, 40 min
[13] = Drug uptake in human A549 cells assessed as increase in intracellular fluorescence at 1 uM measured after 40 mins by confocal microscopic analysis; assay type: ADME, cell-based; conditions: a549, 40 min
How it was run: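 A549 cells treated with 1 μM compound. Intracellular fluorescence imaged by confocal microscopy (640 nm laser excitation, 650–750 nm band-pass) at 0 and 40 min after treatment.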

[14] = Induction of superoxide anion radical assessed as DMPO-O2 radical adduct formation under light irradiation measured after 10 mins by ESR spectra analysis; assay type: functional; how it was run: as §2
[15] = Dark toxicity in human HeLa cells assessed as cell viability at 10 uM under dark condition and measured after 72 hrs by CCK-8 method relative to control; assay type: cell-based; conditions: read-out: Activity
How it was run: (§3)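 A549, HaCaT and HeLa cells seeded at 2 × 10^3 cells/well in phenol red-free DMEM with 10% FBS. After 24 h, medium replaced with 1% DMSO containing 10 μM compound. After 90 min, one plate kept dark and one exposed to 530 or 650 nm LED (30 mW) for 15 min. Plates incubated 72 h, then CCK-8 read at 450 nm. Viability taken relative to dark control. Triplicates (HaCaT six).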

[16] = Phototoxicity in human A549 cells assessed as cell viability at 10 uM under 530 ot 650nm 30 mW LED light irradiation and measured after 72 hrs by CCK-8 method relative to control; assay type: functional; conditions: A549, light or radiation study, read-out: Activity; how it was run: as §3
[17] = Dark toxicity in human HaCaT cells assessed as cell viability at 10 uM under dark condition and measured after 72 hrs by CCK-8 method relative to control; assay type: cell-based; conditions: read-out: Activity; how it was run: as §3
[18] = Dark toxicity in human A549 cells assessed as cell viability at 10 uM under dark condition and measured after 72 hrs by CCK-8 method relative to control; assay type: cell-based; conditions: read-out: Activity; how it was run: as §3
[19] = biological target: T1, Toll-like receptor 7 (Homo sapiens) (UniProt Q9NYK1); assay: Activation of TLR7 in human AD293 cells assessed as IkappaB-alpha degradation at 10 uM preincubated with NAC followed by compound addition and measured after 30 mins under 650nm red light irradiation by Western blot analysis; assay type: cell-based; conditions: filed as activator
T1 sequence (whole entry): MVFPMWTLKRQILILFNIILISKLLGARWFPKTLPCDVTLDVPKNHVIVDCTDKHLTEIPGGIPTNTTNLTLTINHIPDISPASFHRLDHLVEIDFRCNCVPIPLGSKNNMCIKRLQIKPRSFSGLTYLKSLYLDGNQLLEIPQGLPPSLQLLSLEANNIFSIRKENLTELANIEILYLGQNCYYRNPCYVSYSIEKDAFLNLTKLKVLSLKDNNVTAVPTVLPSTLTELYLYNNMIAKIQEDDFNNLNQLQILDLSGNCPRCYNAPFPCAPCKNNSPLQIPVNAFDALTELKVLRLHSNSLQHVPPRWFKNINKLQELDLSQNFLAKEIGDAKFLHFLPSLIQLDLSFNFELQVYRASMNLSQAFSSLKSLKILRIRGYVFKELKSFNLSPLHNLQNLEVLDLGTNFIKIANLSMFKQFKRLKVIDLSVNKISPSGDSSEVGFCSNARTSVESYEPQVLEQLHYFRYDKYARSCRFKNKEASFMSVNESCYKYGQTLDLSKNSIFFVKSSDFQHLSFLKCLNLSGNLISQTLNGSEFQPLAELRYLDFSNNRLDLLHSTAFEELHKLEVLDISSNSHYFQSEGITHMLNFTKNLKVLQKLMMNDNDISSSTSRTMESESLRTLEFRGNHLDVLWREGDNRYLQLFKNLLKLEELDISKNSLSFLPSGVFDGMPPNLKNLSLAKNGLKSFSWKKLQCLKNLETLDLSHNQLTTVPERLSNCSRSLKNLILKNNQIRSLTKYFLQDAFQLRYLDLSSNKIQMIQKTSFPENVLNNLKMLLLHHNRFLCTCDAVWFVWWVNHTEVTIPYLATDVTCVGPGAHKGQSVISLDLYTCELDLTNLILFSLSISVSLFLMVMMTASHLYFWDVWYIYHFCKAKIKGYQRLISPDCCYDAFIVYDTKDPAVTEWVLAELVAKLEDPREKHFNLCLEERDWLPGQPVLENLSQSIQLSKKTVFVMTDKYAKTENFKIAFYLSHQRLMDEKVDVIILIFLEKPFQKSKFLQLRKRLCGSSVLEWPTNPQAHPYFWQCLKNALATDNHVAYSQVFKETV
How it was run: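 Stable TLR7-expressing AD293 line made by TLR7 plasmid transfection and hygromycin B selection (250 μg/mL, 10 days). Cells pretreated with N-acetyl-cysteine, then given 10 μM compound, with or without 30 min 650 nm red-light irradiation. Lysates run on 10% SDS-PAGE and blotted to PVDF. Total IκB probed (1:1000) with GAPDH loading control, ECL detection. Means of three experiments.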

| Structure (SMILES) | Activity (AD293 [1]) | Activity [2] | Activity [3] [%] | Retention_time [4] [min] | Activity (RAW264.7 [5]) | Activity (RAW264.7 [6]) | Activity [7] | Activity [8] | Activity (AD293 [9]) | Activity (AD293 [10]) | Activity [11] | Drug uptake [12] | Drug uptake [13] | Activity [14] | viability at 72 h, 10 µM [15] [%] | viability at 10 µM [16] [%] | viability at 72 h, 10 µM [17] [%] | viability at 72 h, 10 µM [18] [%] | Activity [19] |
| --- | --- | --- | --- | --- | --- | --- | --- | --- | --- | --- | --- | --- | --- | --- | --- | --- | --- | --- | --- |
| CC1=CC(C)=[N+]2C1=C(CO)c1c(C)cc(C)n1[B-]2(F)F | Toxic | 0.835 | 7 | 4.15 | – | – | – | – | – | – | – | – | – | – | – | – | – | – | – |
| COCCOCCOCCOc1ccc(/C=C/C2=[N+]3C(=C(CO)c4c(C)cc(/C=C/c5ccc(OCCOCCOCCOC)cc5)n4[B-]3(C)C)C(C)=C2)cc1 | Non-toxic | – | 2.2 | – | inactive | inactive | inactive | inactive | Active; Showed Greater Effect Than Compound 3C | inactive | inactive | Active | Active | inactive | – | – | – | – | – |
| CCOCc1nc2c(N)nc3ccccc3c2n1CC(C)(C)O [RESIQUIMOD] | – | – | – | – | – | – | – | – | inactive | inactive | – | – | – | – | 4 | 21 | 32 | 19 | Active |
